According to ChEMBL document CHEMBL3045352, “Papyracillic acid, a phytotoxic 1,6-dioxaspiro[4,4]nonene produced by Ascochyta agropyrina Var. nana, a potential mycoherbicide for Elytrigia repens biocontrol” (J Agric Food Chem, 2009):
Calls of active or inactive are those of the source. No cut-off for these calls is given here.

Columns and labels:
Assay type in all cases: functional, organism-based
[1] = tested on: Bacillus subtilis; assay: Antimicrobial activity against Bacillus subtilis assessed as zone of lysis at 50 ug/disk
Summary of the method: (§1)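 Paper-disk assay against C. tropicalis, X. campestris and B. subtilis. Standard testing used 50 μg per disk. For concentration dependence, doses ran from 1.5 to 100 μg/disk. Each bioassay was run twice with at least three replicates. Means were compared by Fisher's LSD.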

[2] = tested on: Xanthomonas campestris; assay: Antimicrobial activity against Xanthomonas campestris assessed as zone of lysis at 50 ug/disk; summary of the method: as §1
[3] = tested on: Elymus repens; assay: Mycoherbicidal activity against Elymus repens (couch grass) assessed as decrease in length of necrotic lesions at 1 mg/ml by leaf-disk puncture assay
Summary of the method: (§2)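 Leaf disk-puncture bioassay on leaves of host and nonhost plants. Compound was applied at 1 mg/mL, and necrosis was read 3 days post-application. Each bioassay was run twice with at least three replicates. Error bars are standard error, and means were compared by Fisher's LSD.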

[4] = tested on: Xanthomonas campestris; assay: Antimicrobial activity against Xanthomonas campestris assessed as zone of lysis at 6.25 ug/disk; summary of the method: as §1
[5] = tested on: Cirsium arvense; assay: Mycoherbicidal activity against Cirsium arvense (Canada thistle) assessed as decrease in length of necrotic lesions at 0.5 mg/ml by leaf-disk puncture assay
Summary of the method: (§3)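 Dose-response leaf disk-puncture on E. repens and C. arvense leaves. Concentrations ran from 0.06 to 2 mg/mL (0.6-20 μg/disk), and necrotic symptoms were scored 2 days post-application. Each bioassay was run twice with at least three replicates. Means were compared by Fisher's LSD.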

[6] = tested on: Rosa pendulina; assay: Mycoherbicidal activity against Rosa pendulina assessed as decrease in length of necrotic lesions at 1 mg/ml by leaf-disk puncture assay; summary of the method: as §2
[7] = tested on: Rumex confertus; assay: Mycoherbicidal activity against Rumex confertus (Asian dock) assessed as decrease in length of necrotic lesions at 1 mg/ml by leaf-disk puncture assay; summary of the method: as §2
[8] = tested on: Cirsium arvense; assay: Mycoherbicidal activity against Cirsium arvense (Canada thistle) assessed as decrease in length of necrotic lesions at 1 mg/ml by leaf-disk puncture assay; summary of the method: as §2
[9] = tested on: Hordeum vulgare; assay: Mycoherbicidal activity against Hordeum vulgare (barley) assessed as decrease in length of necrotic lesions at 1 mg/ml by leaf-disk puncture assay; summary of the method: as §2
[10] = tested on: Bacillus subtilis; assay: Antimicrobial activity against Bacillus subtilis assessed as zone of lysis at 6.25 ug/disk; summary of the method: as §1
[11] = tested on: Sonchus arvensis; assay: Mycoherbicidal activity against Sonchus arvensis (field sow-thistle) assessed as decrease in length of necrotic lesions at 1 mg/ml by leaf-disk puncture assay; summary of the method: as §2
[12] = tested on: Cannabis sativa; assay: Mycoherbicidal activity against Cannabis sativa (hemp) assessed as decrease in length of necrotic lesions at 1 mg/ml by leaf disk puncture assay; summary of the method: as §2
[13] = tested on: Chenopodium album; assay: Mycoherbicidal activity against Chenopodium album assessed as decrease in length of necrotic lesions at 1 mg/ml by leaf-disk puncture assay; summary of the method: as §2
[14] = tested on: Trifolium pratense; assay: Mycoherbicidal activity against Trifolium pratense (red clover) assessed as decrease in length of necrotic lesions at 1 mg/ml by leaf-disk puncture assay; summary of the method: as §2
[15] = tested on: Phleum pratense; assay: Mycoherbicidal activity against Phleum pratense (timothy grass) assessed as decrease in length of necrotic lesions at 1 mg/ml by leaf-disk puncture assay; summary of the method: as §2
[16] = tested on: Taraxacum officinale; assay: Mycoherbicidal activity against Taraxacum officinale (dandelion) assessed as decrease in length of necrotic lesions at 1 mg/ml by leaf-disk puncture assay; summary of the method: as §2
[17] = tested on: Elymus repens; assay: Mycoherbicidal activity against Elymus repens (couch grass) assessed as decrease in length of necrotic lesions at 0.5 mg/ml by leaf-disk puncture assay; summary of the method: as §3
[18] = tested on: Candida tropicalis; assay: Antimicrobial activity against Candida tropicalis assessed as growth inhibition at 6.25 ug/disk; summary of the method: as §1
[19] = tested on: Candida tropicalis; assay: Antimicrobial activity against Candida tropicalis assessed as growth inhibition at 50 ug/disk; summary of the method: as §1

| Structure (SMILES) | Activity [1] | Activity [2] | Activity [3] | Activity [8] | other results |
| --- | --- | --- | --- | --- | --- |
| COC1=CC(=O)O/C1=C(/COC(C)=O)C(C)C(C)=O (stereo unspecified) | Active | Active | Active | – | – |
| C=C1[C@H](C)[C@](C)(O)O[C@]12OC(=O)C=C2OC | – | – | Active | Active | Activity [4]: Active; Activity [5]: Active; Activity [6]: Active; Activity [7]: Active; Activity [9]: Active; Activity [10]: Active; Activity [11]: Active; Activity [12]: inactive; Activity [13]: Active; Activity [14]: Active; Activity [15]: Active; Activity [16]: Active; Activity [17]: Active; growth inhibition (GI) [18]: Active |
| COC1=CC(=O)O/C1=C(\COC(C)=O)C(C)C(C)=O (stereo unspecified) | – | – | Active | Active | – |
| C=C(C(=O)/C(=C\C(=O)OC)OC)C(C)C(C)=O (stereo unspecified) | – | – | – | Active | – |
| C=C(C(C)C(C)=O)C1(OC(C)=O)OC(=O)C=C1OC (stereo unspecified) | Active | Active | Active | Active | – |
| C=C1[C@H](C)[C@](C)(OC)O[C@]12OC(=O)C=C2OC | Active | Active | Active | Active | growth inhibition (GI) [19]: Active |
